# Screening data (PubChem)
# The list is not random: actives were taken first. Their share in the collection is about 1.2%.
# SR-BI DiI-HDL act – SR-BI HDL lipid transfer activation; CHO ldlA[mSR-BI] cells, DiI-HDL uptake fluorescence, 3 h; 100 = double the neutral-control signal; activation, % at 12.5 µM; AID 504775; 320,000 compounds, 0.096% hits;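 active means mean replicate activation of at least 60% and every replicate at or above 60%; inconclusive means mean or all-replicate condition met, but not both; inactive means mean below 60% and not all replicates reaching 60%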;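 further: 0% = median plate neutral-control signal and 100% = twice that signal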
#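 Test system: SR-BI-overexpressing, LDLR-lacking CHO cells; Medium: Ham's F12 with 0.5% BSA, HEPES 25 mM, pH 7.4; Schedule: 3 h, 37 °C; Technique: bottom-read fluorescence, 550/595 nm.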
# SR-BI DiI inh – inhibitors of mouse SR-BI mediated HDL lipid uptake; Q61009; ldlA[mSR-BI] CHO cells, DiI-HDL uptake fluorescence, 3 h; inhibition, % at 12.5 µM; 320,000 compounds, 0.96% hits;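 active means mean replicate inhibition of at least 70% and a set share of replicates each scoring 70 or more; inconclusive means meets just one of the two criteria; inactive means fails both criteria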;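 further: 0% = median of neutral control wells and 100% = median of positive control wells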
# Target sequence (Q61009 whole entry, looked up): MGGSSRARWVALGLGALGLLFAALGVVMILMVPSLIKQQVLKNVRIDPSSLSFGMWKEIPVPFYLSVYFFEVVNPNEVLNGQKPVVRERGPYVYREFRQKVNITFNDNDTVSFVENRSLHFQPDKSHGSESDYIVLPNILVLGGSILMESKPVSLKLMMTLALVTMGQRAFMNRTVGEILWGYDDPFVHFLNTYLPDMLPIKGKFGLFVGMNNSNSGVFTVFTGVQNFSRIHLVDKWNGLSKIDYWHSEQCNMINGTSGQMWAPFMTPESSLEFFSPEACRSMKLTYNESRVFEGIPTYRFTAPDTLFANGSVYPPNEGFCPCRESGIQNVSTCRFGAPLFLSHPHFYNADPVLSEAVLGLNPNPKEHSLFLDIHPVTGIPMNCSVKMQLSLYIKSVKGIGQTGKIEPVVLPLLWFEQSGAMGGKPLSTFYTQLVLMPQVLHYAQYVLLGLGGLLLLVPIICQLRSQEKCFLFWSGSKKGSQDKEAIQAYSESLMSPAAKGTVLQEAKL
# CaV13 ICDI inh – Primary screen for inhibitors of IQ motif and Ca2+-dependent inactivation inhibitor domain binding in CACNA1D, Förster resonance energy transfer in living cells, …. HEK cells, CFP/YFP FRET ICDI-IQ, plate reader, 10 min; percent FRET-ratio fall versus neutral wells. inhibition, % at 12.3 µM. 340,000 compounds, 0.098% hits;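 active means mean replicate inhibition of at least 30% and at least 1% of replicates passing that level; inconclusive means only one of the two criteria is met; inactive means neither criterion is met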;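 further: 0% = median of the neutral control wells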
# FN deposition inh – fibronectin deposition inhibition. AID 743247. AH1F fibroblasts, Alexa488-fibronectin deposition fluorescence, overnight. 350,000 compounds, 0.086% hits. inhibition, % at 12.6 µM;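 active means mean inhibition across replicates of 30% or more, regardless of how many single replicates reach that level; inconclusive means mean under 30% yet at least half of replicates reach 30%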;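 further: positive control wells lacked labelled fibronectin entirely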
#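 Material – AH1F fibroblast monolayer, labelled fibronectin deposition · Reagent – labelled fibronectin 24 nM · Timing – 1 h adhesion, overnight exposure · Measured by – fluorescence at 485 nm excitation, 525 nm emission · Read-out – inhibition of fibronectin deposition signal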
# Efflux pump mplx – blocks antifungal efflux pumps in multiplex yeast assay | AID 485275 | 330,000 compounds, 0.44% hits | S. cerevisiae Candida pump triplex, Nile Red efflux | inhibition, % at 10 µM;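 active means plate passing quality check with inhibition over a set limit, or well fluorescence over plate mean plus 4 SD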;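 further: Nile Red retained in pooled yeast measured as flow cytometry median fluorescence; 0% = buffer negative control and 100% = Enniatin B positive control; higher means more Nile Red kept so more efflux inhibition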
# DiI quench – counter-screen for SR-BI lipid transfer inhibitors: DiI fluorescence quenchers. shares compounds with SR-BI DiI inh. cell-free DiI-HDL fluorescence quenching, 30 min. AC50, µM (top dose mostly 35 µM), for the others: at the highest dose activity change, negative = quenching. 470 compounds, 20% hits;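 active means quenching, a falling signal, with AC50 below a set limit tied to the top valid dose, actives reach about 32 µM in these data; inconclusive means no clear call, values can overlap the other calls; inactive means rising signal, and the rest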
# * hit, by the source's call; i = inactive; ? = inconclusive; . = no result given.
SMILES,SR-BI DiI-HDL act,SR-BI DiI inh,CaV13 ICDI inh,FN deposition inh,Efflux pump mplx,DiI quench
COc1cc(/C=C\C(=O)NCc2ccc3c(c2)cc(C)n3C)cc(OC)c1OC,-78,78*,-4,1,0,-4%
CO[C@H]1CN(C)C(=O)c2ccc(NC(C)=O)cc2OC[C@@H](C)N(C(=O)c2ccccn2)C[C@H]1C,.,.,.,9,.,.
COc1cc(OC)cc(C(=O)Nc2cccc(NC(=O)c3cc(OC)cc(OC)c3)n2)c1,-82,82*,4,5,0,6%
Cc1ccc(-n2nc(C)c3c(C(=O)OCC(=O)N(C)C4CCS(=O)(=O)C4)cc(-c4ccccc4)nc32)cc1 (configuration not stated),-70,?,-6,-16,0,?
Cc1c(C(=O)OCC2CCCO2)[nH]c2c1C(=O)CC(c1ccco1)C2 (configuration not stated),-53,53,.,.,0,-10%
Cc1ccc(OCC(=O)NNC(=O)C(=O)NC(C)(C)C)cc1,59,-59,-5,16,0,.
CCOc1ccc(NC(=O)CN2CCN(CC(=O)Nc3ccc(C(=O)OC)cc3)CC2)cc1,-81,81*,0,.,0,-1%
CCCNC(=O)C[C@H]1CC[C@@H]2[C@H](COc3ccc(NC(=O)C4CCCC4)cc3C(=O)N2C)O1,.,.,.,0,.,.
CNc1nc(-c2ccccc2)nnc1C(F)(F)F,15,-15,-6,-2,0,.
Cc1cccc(-c2cc(C(=O)Nc3sc(C)c(C)c3C(N)=O)c3ccccc3n2)c1,-27,27,.,.,0,.
C[C@@H]1COCn2nncc2CC[C@H](C)C(=O)N1,.,.,.,-1,.,.
O=C(C[C@H]1CC[C@@H]2[C@H](COC[C@H](O)CN2S(=O)(=O)c2ccccc2)O1)NCCN1CCCC1,.,.,.,-6,.,.
CN(C(=O)COn1nnc2ccc(S(=O)(=O)N3CCOCC3)cc21)c1ccccc1,-8,8,-6,-2,0,-3%
Cc1nnsc1-c1nnc(SCC(=O)c2ccccc2)n1C1CC1,-6,6,-3,-9,0,.
Cc1ccc2nc(NCC(=O)O)nc(-c3ccccc3)c2c1,-38,38,-6,.,0,.
O=C(c1ccc(F)cc1)N1CC[C@@H]2[C@@H](CO)Nc3ccc(-c4ccccc4F)cc3[C@@H]21,.,.,.,-9,.,.
Cc1cccc(N2CCN(C(=O)Cn3cccc3C(=O)c3ccccc3)CC2)c1C,-73,73*,-4,6,0,-7%
COCC#Cc1ccc2c(c1)O[C@@H](CN(C)C(=O)C1CC1)[C@@H](C)CN([C@H](C)CO)S2(=O)=O,.,.,.,-17,.,.
COc1ccc(OC[C@@H](O)CNC(=O)c2cccc3c2C(=O)c2ccc(-c4ccc(F)cc4OCc4ccccc4)cc2S3(=O)=O)cc1,-80,80*,.,.,1,-19%
CN1CCC2CC1c1cc(-c3ccc(C(F)(F)F)cc3)ccc12 (configuration not stated),12,-12,-4,8,.,-5%
C[C@@H]1CCCCO[C@@H](CN(C)CC2CCCCC2)[C@@H](C)CN([C@H](C)CO)C(=O)c2cc(NC(=O)NC3CCCCC3)ccc2O1,.,.,.,8,.,.
Cc1ccc(NC(=O)CCc2c(C)nn(-c3ccc(N4CCCCC4)nn3)c2C)cc1F,-53,53,-2,5,0,.
O=C(NCc1cccnc1)c1cc2nc(-c3ccc4c(c3)OCO4)cc(C(F)(F)F)n2n1,.,.,-5,5,0,.
CC(=O)N(C)C[C@H]1Oc2ccc(N)cc2CC(=O)N(C)C[C@@H]1C,.,.,.,2,.,.
Cc1nc(SCc2ccc([N+](=O)[O-])cc2)n[nH]1,4,-4,-21,7,0,.
SMILES,SR-BI DiI-HDL act,SR-BI DiI inh,CaV13 ICDI inh,FN deposition inh,Efflux pump mplx,DiI quench
CCCCCCc1cc2cc(S(=O)(=O)c3ccc(Cl)cc3)c(=O)oc2cc1O,8,-8,.,-12,0,.
CC(=O)N(C)C[C@@H]1Oc2ccccc2CC(=O)N(C)C[C@H]1C,.,.,.,5,.,.
C[C@@H](NC(=O)C[C@@H]1CC[C@H](NC(=O)Nc2ccc3c(c2)OCO3)[C@@H](CO)O1)c1ccccc1,.,.,.,-2,.,.
C[C@H]1CN([C@@H](C)CO)C(=O)c2cccc(NC(=O)c3nc4ccccc4s3)c2O[C@H]1CN(C)Cc1ccc(C(=O)Nc2ccccc2N)cc1,.,.,.,19,.,.
CCCC(=O)Nc1ccc(Cl)c(NC(=O)c2cccc(OC)c2)c1,-78,78*,-6,-6,0,2%
C[C@H](CO)N1C[C@H](C)[C@@H](CN(C)C(=O)CN(C)C)Oc2cc(-c3cccnc3)ccc2S1(=O)=O,.,.,.,2,.,.
CCOc1ccc(CCNC(=O)COC(=O)/C=C/c2cccc(OC)c2)cc1OCC,0,0,-5,-3,0,.
C/C=C/c1ccc([C@H]2[C@@H](CO)N[C@@H]2CNC(=O)Cc2ccccc2)cc1,.,.,.,-19,.,.
O=C(C[C@@H]1CC[C@@H](NC(=O)C2CC2)[C@@H](CO)O1)NCc1ccncc1,.,.,.,-16,.,.
COc1ccc(OCCSc2nnc(-c3cccnc3)n2N)cc1,-106,106*,-3,7,-3,-1%
Cc1cccc(-c2ccc(C3[C@@H]4CN(C(=O)C5CCCCC5)C[C@H]3N4)cc2)c1 (some centres not stated),.,.,.,-2,.,.
CCOC(=O)Nc1cccc(NC(=O)c2cc(OC)cc(OC)c2)c1,-74,74*,-3,6,0,10%
O=C(O)c1cc(C(=O)O)cc(N2C(=O)c3ccccc3C2=O)c1,.,.,-12,-5,.,.
O=C(O)c1cc(N2C(=O)C=CC2=O)cc(N2C(=O)C=CC2=O)c1,9,-9,-9,2,.,-3%
CO[C@@H]1CN(C)C(=O)c2cc(NC(C)=O)ccc2OC[C@@H](C)N(C(=O)c2ccccn2)C[C@@H]1C,.,.,.,-12,.,.
Cc1ccc(CNC(=O)c2ccc(N3CCC4(CC3)CC(c3cccc(Br)c3)=NO4)c([N+](=O)[O-])c2)cc1,-81,81*,-5,5,0,-2%
CC(C)CN(C(=O)COC(=O)C12CC3CC(CC(O)(C3)C1)C2)C1CCS(=O)(=O)C1 (configuration not stated),-9,9,.,8,0,-6%
COc1cc([N+](=O)[O-])ccc1NC(=O)NCC1CCN(Cc2ccc(Cl)cc2)CC1,-83,83*,-4,2,0,-5%
